Calls of active or inactive are those of the source. No cut-off for these calls is given here.
How the values were obtained:
[1] = test system: HSC-3; assay: Selectivity index, ratio of average CC50 for normal human cell line to CC50 for human HSC3 cells
[2] = test system: HL-60; assay: Selectivity index, ratio of average CC50 for normal human cell line to CC50 for human HL-60 cells
[3] = test system: HSC-4; assay: Selectivity index, ratio of average CC50 for normal human cell line to CC50 for human HSC4 cells
[4] = test system: HSC-2; assay: Selectivity index, ratio of average CC50 for normal human cell line to CC50 for human HSC2 cells
[5] = test system: HSC-3; assay: Cytotoxicity against human HSC3 cells after 48 hrs; assay type: functional; details: HSC-3, 48 h
[6] = test system: HSC-4; assay: Cytotoxicity against human HSC4 cells after 48 hrs; assay type: functional; details: HSC-4, 48 h
[7] = Toxicity in mouse harboring L1210 cells; assay type: organism-based
[8] = test system: HSC-2; assay: Cytotoxicity against human HSC2 cells after 48 hrs; assay type: functional; details: HSC-2, 48 h
[9] = test system: HT-29; assay: Anticancer activity against human HT-29 cells; assay type: functional, cell-based
[10] = Toxicity in mouse harboring P-388 cells; assay type: organism-based
[11] = test system: HL-60; assay: Cytotoxicity against human HL60 cells after 48 hrs; assay type: functional; details: HL-60, 48 h
[12] = test system: CCRF-CEM; assay: Anticancer activity against human CEM cells after 72 hrs; assay type: functional, cell-based
[13] = test system: COLO 205; assay: Anticancer activity against human COLO205 cells; assay type: functional, cell-based
[14] = test system: HCT-15; assay: Anticancer activity against human HCT15 cells; assay type: functional, cell-based
[15] = test system: Mus musculus; assay: Toxicity in mouse assessed as mortality at 30 to 300 mg/kg, ip after 0.5 to 4 hrs; assay type: organism-based; set-up: dose 30-300 mg/kg, route intraperitoneal; details: in vivo
In short: (§1)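 Mice dosed intraperitoneally at 30, 100 and 300 mg/kg; animals observed for deaths and neurological deficit at 0.5 and 4 h after injection.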

[16] = test system: SW-620; assay: Anticancer activity against human SW620 cells; assay type: functional, cell-based
[17] = test system: HCC 2998; assay: Anticancer activity against human HCC2998 cells; assay type: functional, cell-based
[18] = test system: KM12; assay: Anticancer activity against human KM12 cells; assay type: functional, cell-based
[19] = test system: CCRF-CEM; assay: Anticancer activity against human CCRF-CEM cells; assay type: functional, cell-based
[20] = Anticancer activity against human Molt4/C8 cells after 72 hrs; assay type: functional, cell-based; details: MOLT-4, 72 h
[21] = test system: Mus musculus; assay: Neurotoxicity in mouse at 30 to 300 mg/kg, ip after 0.5 to 4 hrs by rotarod method; assay type: toxicity, organism-based; set-up: dose 30-300 mg/kg, route intraperitoneal; details: in vivo; in short: as §1
[22] = test system: HL-60; assay: Anticancer activity against human HL60 cells; assay type: functional, cell-based
[23] = test system: K562; assay: Anticancer activity against human K562 cells; assay type: functional, cell-based
[24] = test system: RPMI-8226; assay: Anticancer activity against human RPMI8226 cells; assay type: functional, cell-based
[25] = test system: L1210; assay: Anticancer activity against mouse L1210 cells after 48 hrs; assay type: functional, cell-based; details: L1210, 48 h
[26] = test system: HCT-116; assay: Anticancer activity against human HCT116 cells; assay type: functional, cell-based
[27] = test system: Mus musculus; assay: Neurotoxicity in mouse at 30 to 300 mg/kg, ip after 0.5 hrs by rotarod method; assay type: toxicity, organism-based; set-up: dose 30-300 mg/kg, route intraperitoneal; details: in vivo
In short: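 Mice given 30, 100 and 300 mg/kg by intraperitoneal injection; animals scored for mortality and neurotoxicity at 0.5 and 4 h after dosing.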

[28] = Cytotoxicity against human HGF cells after 48 hrs; assay type: cell-based
[29] = test system: HL-60; assay: Induction of mitochondrial pathway-dependent apoptosis in human HL60 cells assessed as DNA fragmentation at 0.5 to 8 uM after 6 hrs by agarose gel electrophoresis; assay type: functional, cell-based
In short: (§2)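 Cells exposed 6 h to a range of concentrations; a UV-irradiated comparison was given 1 min of UV. Treated and control cells were then held 3 h in regular culture medium, after which DNA was extracted and run on 2% agarose gel electrophoresis.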

[30] = Cytotoxicity against human HPC cells after 48 hrs; assay type: cell-based
[31] = test system: L1210; assay: Ratio of melphalan IC50 to compound IC50 for mouse L1210 cells; assay type: functional
[32] = test system: MOLT-4; assay: Ratio of melphalan IC50 to compound IC50 for human Molt4/C8 cells; assay type: functional
[33] = test system: HSC-2; assay: Induction of mitochondrial pathway-dependent apoptosis in human HSC2 cells assessed as caspase 3 activation at 1 to 3 uM; assay type: functional, cell-based
In short: (§3)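 Caspase-3 activity measured in lysates of treated HL-60 and HSC-2 cells: 100 μg protein per assay, incubated 2 h with the substrate. Mean ± SD of three experiments.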

[34] = test system: HL-60; assay: Induction of mitochondrial pathway-dependent apoptosis in human HL60 cells assessed as caspase 3 activation at 1 to 3 uM; assay type: functional, cell-based; in short: as §3
[35] = test system: HSC-2; assay: Induction of mitochondrial pathway-dependent apoptosis in human HSC2 cells assessed as DNA fragmentation at 0.5 to 8 uM after 6 hrs by agarose gel electrophoresis; assay type: functional, cell-based; in short: as §2
[36] = Cytotoxicity against human HPLF cells after 48 hrs; assay type: cell-based
[37] = test system: CCRF-CEM; assay: Ratio of melphalan IC50 to compound IC50 for human CEM cells; assay type: functional

Row | SMILES | Ratio [1] | Ratio [2] | Ratio [3] | Ratio [4] | CC50 [5] | CC50 [6] | IC50 [9] | IC50 [12] | IC50 [13] | IC50 [14] | Activity [15] | IC50 [16] | IC50 [17] | IC50 [18] | IC50 [19] | IC50 [20] | IC50 [22] | IC50 [23] | IC50 [25] | IC50 [26] | other results
1 | N[C@@H](Cc1ccc(N(CCCl)CCCl)cc1)C(=O)O [MELPHALAN] | 8.4 | 150 | 6.6 | 24.1 | 25 µM | 32 µM | 46.8 µM | – | – | – | – | – | – | – | – | – | – | – | – | – | LD50 [7]: 21.7 mg/kg; CC50 [8]: 8.7 µM; LD50 [10]: 21.7 mg/kg; CC50 [11]: 1.4 µM
2 | O=C1/C(=C/c2ccc(Cl)cc2)CN(C(=O)CCSCCS(=O)(=O)O)C/C1=C\c1ccc(Cl)cc1 | – | – | – | – | – | – | 25.1 µM | 41.6 µM | 24 µM | 30.2 µM | Non-toxic | 29.5 µM | 22.4 µM | 25.1 µM | 9.33 µM | 35.8 µM | 25.7 µM | 28.2 µM | 100 µM | 28.2 µM | Activity [21]: Non-toxic; IC50 [24]: 18.2 µM
3 | O=c1[nH]cc(F)c(=O)[nH]1 [FLUOROURACIL] | – | – | – | – | – | – | 10.2 µM | – | 4.17 µM | 9.71 µM | – | > 100 µM | 13.5 µM | 8.32 µM | 33.1 µM | – | > 100 µM | 2.4 µM | – | 8.51 µM | –
4 | O=C1/C(=C/c2ccccc2)CN(C(=O)CCSCCS(=O)(=O)O)C/C1=C\c1ccccc1 | – | – | – | – | – | – | – | 125 µM | – | – | Non-toxic | – | – | – | – | 143 µM | – | – | 234 µM | – | Activity [27]: Toxic
5 | Cc1ccc(/C=C2\CN(C(=O)CCSCCS(=O)(=O)O)C/C(=C\c3ccc(C)cc3)C2=O)cc1 | – | – | – | – | – | – | – | 194 µM | – | – | Non-toxic | – | – | – | – | 79.7 µM | – | – | 198 µM | – | Activity [27]: Toxic
6 | O=C1/C(=C/c2ccc([N+](=O)[O-])cc2)CN(C(=O)CCSCCO)C/C1=C\c1ccc([N+](=O)[O-])cc1 | 8.5 | 13.3 | 15.5 | 17.3 | 0.69 µM | 0.38 µM | 0.1 µM | 0.48 µM | 0.06 µM | 0.21 µM | Non-toxic | 0.07 µM | 0.28 µM | 0.17 µM | 0.04 µM | 0.49 µM | 0.1 µM | 0.06 µM | 3.92 µM | 0.11 µM | CC50 at 48 h [28]: 5.4 µM; Activity [29]: Active; CC50 at 48 h [30]: 5.8 µM; Ratio IC50 [31]: 96; Ratio IC50 [32]: 6.7; Activity [33]: inactive; Activity [21]: Non-toxic; Activity [34]: Active; CC50 [8]: 0.34 µM; Activity [35]: inactive; CC50 at 48 h [36]: 6.4 µM; IC50 [24]: 0.02 µM; Ratio IC50 [37]: 5.1; CC50 [11]: 0.44 µM

Source: ChEMBL document CHEMBL1772966, “3,5-Bis(benzylidene)-1-[3-(2-hydroxyethylthio)propanoyl]piperidin-4-ones: a novel cluster of potent tumor-selective cytotoxins” (J Med Chem, 2011)
